# Key:
# [1] = biological target: T1, Cannabinoid receptor 1 (Homo sapiens, UniProt P21554); conditions: CHO-K1
# [2] = test system: MDCK; experiment: Permeability from apical to basal side of MDCK cells expressing human mdr1 gene; type: ADME, cell-based, Canis lupus familiaris; conditions: dog
# How it was run: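 MDCK-mdr1 cells grown 4 days to confluence on Transwell-type filters in DMEM/F12 with 10% FBS and antibiotics. Compound added apically at 3.16 μM in HBSS with 25 mM D-glucose, HEPES-buffered to pH 7.4; 1 hr at 37°C. Apical and basal samples collected and analysed by LC-MS/MS (MRM).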
# [3] = species: Homo sapiens; experiment: Selectivity ratio of Ki for CB2 receptor to Ki for human CB1 receptor
# [4] = biological target: Cannabinoid receptor 2 (Homo sapiens, UniProt P34972); experiment: Displacement of [3H]CP55940 from CB2 receptor expressed in CHO-K1 cells; type: cell-based
# [5] = biological target: T1, Cannabinoid receptor 1; experiment: biochemical; type: cell-based, CHO-K1
# 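Throughout, for Ke: antagonism measured as blockade of CP55940-evoked intracellular Ca2+ rise, read fluorometrically, in cells additionally carrying Galphaq16.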
# Sequence of Cannabinoid receptor 2 (P34972 whole entry): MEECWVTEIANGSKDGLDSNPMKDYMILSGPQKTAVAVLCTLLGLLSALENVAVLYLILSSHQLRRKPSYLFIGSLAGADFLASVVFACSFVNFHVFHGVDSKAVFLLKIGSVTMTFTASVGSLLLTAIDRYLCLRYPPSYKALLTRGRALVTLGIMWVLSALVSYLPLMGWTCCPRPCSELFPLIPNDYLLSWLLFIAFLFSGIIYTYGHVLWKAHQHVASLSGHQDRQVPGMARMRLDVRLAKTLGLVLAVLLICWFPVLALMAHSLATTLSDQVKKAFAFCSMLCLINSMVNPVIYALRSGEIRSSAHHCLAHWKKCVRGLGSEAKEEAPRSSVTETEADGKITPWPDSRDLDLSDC
# T1 sequence (P21554 whole entry): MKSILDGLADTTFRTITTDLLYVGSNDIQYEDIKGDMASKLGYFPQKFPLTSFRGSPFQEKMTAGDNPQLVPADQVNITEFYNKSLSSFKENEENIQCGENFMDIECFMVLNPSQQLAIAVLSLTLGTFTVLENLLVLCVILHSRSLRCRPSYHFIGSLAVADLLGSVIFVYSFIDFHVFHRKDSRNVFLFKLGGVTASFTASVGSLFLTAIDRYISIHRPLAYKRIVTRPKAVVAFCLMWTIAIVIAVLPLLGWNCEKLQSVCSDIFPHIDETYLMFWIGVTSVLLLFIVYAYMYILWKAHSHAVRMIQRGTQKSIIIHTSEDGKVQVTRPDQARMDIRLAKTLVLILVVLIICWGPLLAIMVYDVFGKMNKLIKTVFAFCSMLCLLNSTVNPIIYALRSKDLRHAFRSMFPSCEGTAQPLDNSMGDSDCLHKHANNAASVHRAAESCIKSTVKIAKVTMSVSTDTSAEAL
SMILES,Ke [1] [nM],permeability [2] [%],Ratio Ki [3],Ki [4] [nM],Ki [5] [nM]
CCCNC(=O)NCC1CCC(CNC(=O)c2nn(-c3ccc(Cl)cc3Cl)c(-c3ccc(Cl)cc3)c2C)CC1 (stereo unspecified),486,,,,
CCCCCCNC(=O)NC1(c2ccccc2)CCN(C(=O)c2nn(-c3ccc(Cl)cc3Cl)c(-c3ccc(Cl)cc3)c2C)CC1,0.5,< 1,62,,
CCOC(=O)N1CCC[C@@H](NC(=O)c2nn(-c3ccc(Cl)cc3Cl)c(-c3ccc(Cl)cc3)c2C)C1,10.4,< 1,143,2510,17.5
Cc1c(C(=O)N[C@@H]2CCCN(C(=O)NC(C)(C)C)C2)nn(-c2ccc(Cl)cc2Cl)c1-c1ccc(Cl)cc1,268,,,,
CCCNC(=O)N1CCC(NC(=O)c2nn(-c3ccc(Cl)cc3Cl)c(-c3ccc(Cl)cc3)c2C)CC1,66.5,,46,8460,184
CCCNC(=O)NC1(c2ccccc2)CCN(C(=O)c2nn(-c3ccc(Cl)cc3Cl)c(-c3ccc(Cl)cc3)c2C)CC1,0.4,,39,,
Cc1c(C(=O)N[C@H]2CCCNC2)nn(-c2ccc(Cl)cc2Cl)c1-c1ccc(Cl)cc1,1880,,,,
CCNC1(C(N)=O)CCN(C(=O)c2nn(-c3ccc(Cl)cc3Cl)c(-c3ccc(Cl)cc3)c2C)CC1,91,,28.3,,
CCCCNC(=O)N1CCC[C@H](NC(=O)c2nn(-c3ccc(Cl)cc3Cl)c(-c3ccc(Cl)cc3)c2C)C1,230,,,,
CC(=O)NC1(c2ccccc2)CCN(C(=O)c2nn(-c3ccc(Cl)cc3Cl)c(-c3ccc(Cl)cc3)c2C)CC1,201,,3.4,,
Cc1c(C(=O)N2CCC(NC(=O)NC(C)C)(c3ccccc3)CC2)nn(-c2ccc(Cl)cc2Cl)c1-c1ccc(Cl)cc1,0.7,,364,,
Cc1c(C(=O)NC2CCN(C(=O)NC(C)C)CC2)nn(-c2ccc(Cl)cc2Cl)c1-c1ccc(Cl)cc1,16.7,14,114,9790,86
CCNC(=O)N1CCC[C@H](NC(=O)c2nn(-c3ccc(Cl)cc3Cl)c(-c3ccc(Cl)cc3)c2C)C1,280,,,,
Cc1c(C(=O)N[C@@H]2CCCN(S(C)(=O)=O)C2)nn(-c2ccc(Cl)cc2Cl)c1-c1ccc(Cl)cc1,7,< 1,106,1250,11.8
CC(=O)N1CCC[C@@H](NC(=O)c2nn(-c3ccc(Cl)cc3Cl)c(-c3ccc(Cl)cc3)c2C)C1,530,,,,
CCCCNC(=O)NC1(c2ccccc2)CCN(C(=O)c2nn(-c3ccc(Cl)cc3Cl)c(-c3ccc(Cl)cc3)c2C)CC1,0.4,< 1,178,,
Cc1c(C(=O)NC2CCN(C(N)=O)CC2)nn(-c2ccc(Cl)cc2Cl)c1-c1ccc(Cl)cc1,4100,,,,
CC(=O)N1CCC(NC(=O)c2nn(-c3ccc(Cl)cc3Cl)c(-c3ccc(Cl)cc3)c2C)CC1,195,,34.2,2240,65.3
CC(=O)N1CCC[C@H](NC(=O)c2nn(-c3ccc(Cl)cc3Cl)c(-c3ccc(Cl)cc3)c2C)C1,86,14,111,4350,39.1
Cc1c(C(=O)N[C@@H]2CCCN(C(=O)OC(C)(C)C)C2)nn(-c2ccc(Cl)cc2Cl)c1-c1ccc(Cl)cc1,52,< 1,302,6720,22.3
Cc1c(C(=O)N[C@@H]2CCCN(C(=O)NC(C)C)C2)nn(-c2ccc(Cl)cc2Cl)c1-c1ccc(Cl)cc1,31.3,,43,4130,97
Cc1c(C(=O)N2CCC(NC(=O)NC3CCCCC3)(c3ccccc3)CC2)nn(-c2ccc(Cl)cc2Cl)c1-c1ccc(Cl)cc1,12,,25,20000,
Cc1c(C(=O)N[C@H]2CCCN(C(=O)NC(C)C)C2)nn(-c2ccc(Cl)cc2Cl)c1-c1ccc(Cl)cc1,265,,,,
Cc1c(C(=O)N2CCC(C(=O)O)(c3ccccc3)CC2)nn(-c2ccc(Cl)cc2Cl)c1-c1ccc(Cl)cc1,1170,,,,

SMILES,Ke [1] [nM],permeability [2] [%],Ratio Ki [3],Ki [4] [nM],Ki [5] [nM]
Cc1c(C(=O)NCC2CCC(CNC(=O)NC(C)C)CC2)nn(-c2ccc(Cl)cc2Cl)c1-c1ccc(Cl)cc1 (stereo unspecified),351,,,,
CCNC(=O)N1CCC[C@@H](NC(=O)c2nn(-c3ccc(Cl)cc3Cl)c(-c3ccc(Cl)cc3)c2C)C1,171,,,,
CCNC(=O)NCC1CCC(CNC(=O)c2nn(-c3ccc(Cl)cc3Cl)c(-c3ccc(Cl)cc3)c2C)CC1 (stereo unspecified),135,,,,
Cc1c(C(=O)N2CCC(NC(=O)Nc3ccc(N(C)C)cc3)(c3ccccc3)CC2)nn(-c2ccc(Cl)cc2Cl)c1-c1ccc(Cl)cc1,264,,11,16300,1490
Cc1c(C(=O)N2CCC(NC(=O)Nc3ccc(F)cc3)(c3ccccc3)CC2)nn(-c2ccc(Cl)cc2Cl)c1-c1ccc(Cl)cc1,89,,33,20000,614
CCCCNC(=O)N1CCC(NC(=O)c2nn(-c3ccc(Cl)cc3Cl)c(-c3ccc(Cl)cc3)c2C)CC1,78.1,,47,8720,187
Cc1c(C(=O)N2CCC(NC(=O)Nc3ccc(C#N)cc3)(c3ccccc3)CC2)nn(-c2ccc(Cl)cc2Cl)c1-c1ccc(Cl)cc1,> 10000,,,,
CCCNC(=O)N1CCC[C@H](NC(=O)c2nn(-c3ccc(Cl)cc3Cl)c(-c3ccc(Cl)cc3)c2C)C1,70,,29,7800,271
CCNC1(C(N)=O)CCN(c2ncnc3c2nc(-c2ccccc2Cl)n3-c2ccc(Cl)cc2)CC1 [OTENABANT],,90,,,
Cc1c(C(=O)N[C@H]2CCCN(C(=O)OC(C)(C)C)C2)nn(-c2ccc(Cl)cc2Cl)c1-c1ccc(Cl)cc1,842,,,,
CCNC(=O)NC1(c2ccccc2)CCN(C(=O)c2nn(-c3ccc(Cl)cc3Cl)c(-c3ccc(Cl)cc3)c2C)CC1,10.8,,12,,
CCCCNC(=O)NCC1CCC(CNC(=O)c2nn(-c3ccc(Cl)cc3Cl)c(-c3ccc(Cl)cc3)c2C)CC1 (stereo unspecified),274,,,,
CCNC(=O)N1CCC(NC(=O)c2nn(-c3ccc(Cl)cc3Cl)c(-c3ccc(Cl)cc3)c2C)CC1,20.5,,35,5690,165
Cc1c(C(=O)NC2CCN(S(C)(=O)=O)CC2)nn(-c2ccc(Cl)cc2Cl)c1-c1ccc(Cl)cc1,269,,,,
CCOC(=O)N1CCC(NC(=O)c2nn(-c3ccc(Cl)cc3Cl)c(-c3ccc(Cl)cc3)c2C)CC1,3,< 1,326,3000,9.2
Cc1c(C(=O)N[C@@H]2CCCNC2)nn(-c2ccc(Cl)cc2Cl)c1-c1ccc(Cl)cc1,1170,,,,
Cc1c(C(=O)NC2CCNCC2)nn(-c2ccc(Cl)cc2Cl)c1-c1ccc(Cl)cc1,5120,,,,
CCCNC(=O)N1CCC[C@@H](NC(=O)c2nn(-c3ccc(Cl)cc3Cl)c(-c3ccc(Cl)cc3)c2C)C1,27,,23,3090,134
Cc1c(C(=O)NCC2CCC(CNC(=O)NC(C)(C)C)CC2)nn(-c2ccc(Cl)cc2Cl)c1-c1ccc(Cl)cc1 (stereo unspecified),150,,,,
Cc1c(C(=O)NC2CCN(S(N)(=O)=O)CC2)nn(-c2ccc(Cl)cc2Cl)c1-c1ccc(Cl)cc1,592,,,,
Cc1c(C(=O)N2CCC(NS(C)(=O)=O)(c3ccccc3)CC2)nn(-c2ccc(Cl)cc2Cl)c1-c1ccc(Cl)cc1,3.5,3,5.6,,
Cc1c(C(=O)N2CCC(N)(c3ccccc3)CC2)nn(-c2ccc(Cl)cc2Cl)c1-c1ccc(Cl)cc1,485,,10.8,,
CCCCNC(=O)N1CCC[C@@H](NC(=O)c2nn(-c3ccc(Cl)cc3Cl)c(-c3ccc(Cl)cc3)c2C)C1,118,,24,3030,125
Cc1c(C(=O)N[C@H]2CCCN(C(=O)NC(C)(C)C)C2)nn(-c2ccc(Cl)cc2Cl)c1-c1ccc(Cl)cc1,206,,,,

# — ChEMBL document CHEMBL2029271, “Design and synthesis of cannabinoid receptor 1 antagonists for peripheral selectivity” (J Med Chem, 2012)
